These results are taken from ChEMBL document CHEMBL3297709, “High affinity ligands and potent antagonists for the α1D-adrenergic receptor. Novel 3,8-disubstituted [1]benzothieno[3,2-d]pyrimidine derivatives” (Eur J Med Chem, 2014).

In test [1] the target is T1, Alpha-1D adrenergic receptor (Rattus norvegicus) (UniProt P23944).
T1 sequence (whole entry): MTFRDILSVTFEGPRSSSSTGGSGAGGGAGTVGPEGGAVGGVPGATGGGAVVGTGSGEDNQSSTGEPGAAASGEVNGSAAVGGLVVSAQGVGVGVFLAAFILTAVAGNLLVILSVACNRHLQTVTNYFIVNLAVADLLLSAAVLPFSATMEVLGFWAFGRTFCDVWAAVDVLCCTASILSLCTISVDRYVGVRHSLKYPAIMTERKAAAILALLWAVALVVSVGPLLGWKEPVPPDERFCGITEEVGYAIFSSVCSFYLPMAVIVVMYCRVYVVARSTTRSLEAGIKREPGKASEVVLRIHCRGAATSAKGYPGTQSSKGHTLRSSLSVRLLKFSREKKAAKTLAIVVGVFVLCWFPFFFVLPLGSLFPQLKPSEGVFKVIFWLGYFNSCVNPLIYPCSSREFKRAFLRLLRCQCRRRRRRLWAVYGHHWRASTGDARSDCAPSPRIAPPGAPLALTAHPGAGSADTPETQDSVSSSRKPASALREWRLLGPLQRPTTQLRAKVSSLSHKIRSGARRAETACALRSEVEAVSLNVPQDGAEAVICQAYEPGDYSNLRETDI
Briefly: Antagonist activity at alpha1D adrenoceptor in Wistar rat thoracic aorta assessed as decrease in noradrenaline induced contractions at 0.1 uM. Further details: scale not given: the % may be the effect or the level left. In outline:
(§1)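 Endothelium-denuded helicoidal thoracic aorta strips (15 x 3 mm) from male Wistar rats, Krebs solution, 1 g tension, ≥2 h equilibration. Cumulative (-)-NA curves recorded isometrically at 1 h intervals, third as control. Antagonist equilibrated 60 min before fourth curve. NA solutions held 0.05% Na2S2O4. pKb = log(DR-1) - log[B]; mean ± SE of 4–5 experiments.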

For test [2], the target named is T2, Alpha-1A adrenergic receptor (Rattus norvegicus) (UniProt P43140).
T2 sequence (whole entry): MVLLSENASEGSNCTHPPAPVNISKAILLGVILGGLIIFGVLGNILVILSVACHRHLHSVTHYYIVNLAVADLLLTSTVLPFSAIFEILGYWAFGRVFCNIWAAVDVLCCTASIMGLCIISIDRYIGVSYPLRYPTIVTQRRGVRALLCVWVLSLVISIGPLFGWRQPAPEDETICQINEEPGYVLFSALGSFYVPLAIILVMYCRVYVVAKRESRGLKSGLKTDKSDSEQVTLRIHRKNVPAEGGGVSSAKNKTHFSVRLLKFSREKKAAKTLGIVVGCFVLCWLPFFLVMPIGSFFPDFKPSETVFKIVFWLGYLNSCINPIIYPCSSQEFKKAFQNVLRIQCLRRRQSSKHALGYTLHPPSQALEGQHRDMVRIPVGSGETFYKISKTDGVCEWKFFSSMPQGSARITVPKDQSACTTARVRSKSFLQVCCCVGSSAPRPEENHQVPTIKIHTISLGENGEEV
Briefly: Antagonist activity at alpha1A adrenoceptor in Wistar rat vas deferens assessed as noradrenaline induced contractions. Put shortly: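 Male Wistar rat (275-300 g) prostatic vas deferens in 20 mL organ bath, physiological salt solution, 37 °C, 5% CO2:95% O2, pH 7.4. Primed twice with 10 µM (-)-NA, 45 min wash/equilibration, then cumulative (-)-NA curve recorded isotonically. Antagonist incubated 30–60 min before repeat curve. pKb = log(DR-1) - log[B] from ED50 ratio; mean ± SE of 4–5 experiments.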

Test [3] addresses T1, Alpha-1D adrenergic receptor (Rattus norvegicus). In words: Antagonist activity at alpha1D adrenoceptor in Wistar rat thoracic aorta assessed as noradrenaline induced contractions. Put shortly:
as §1

Test [4] deals with T3, Alpha-1A adrenergic receptor (Homo sapiens, UniProt P35348).
T3 sequence (P35348 whole entry): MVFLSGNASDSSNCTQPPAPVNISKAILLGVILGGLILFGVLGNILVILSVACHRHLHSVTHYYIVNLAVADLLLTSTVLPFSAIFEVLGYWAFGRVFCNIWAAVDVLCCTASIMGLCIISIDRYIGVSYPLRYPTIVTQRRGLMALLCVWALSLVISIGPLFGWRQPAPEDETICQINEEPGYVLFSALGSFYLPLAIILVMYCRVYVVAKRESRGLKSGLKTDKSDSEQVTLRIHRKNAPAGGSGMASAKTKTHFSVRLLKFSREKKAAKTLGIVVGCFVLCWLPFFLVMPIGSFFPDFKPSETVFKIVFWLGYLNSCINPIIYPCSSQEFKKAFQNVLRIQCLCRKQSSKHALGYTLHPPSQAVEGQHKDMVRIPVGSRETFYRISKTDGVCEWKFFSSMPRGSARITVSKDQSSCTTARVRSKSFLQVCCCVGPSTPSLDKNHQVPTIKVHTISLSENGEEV
Briefly: Displacement of [125I]BE2254 from human alpha1a receptor expressed in HEK293 cells. It counts as cell-based. Put shortly: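 Membranes from HEK293 cells stably transfected with human α1A, α1B or α1D receptor cDNA, selected under 400 µg/mL geneticin. Competition against 50 pM [125I]BE2254; nonspecific binding defined with 10 µM phentolamine. Curves fitted by nonlinear regression. Mean ± SE of three experiments run in duplicate.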

For the compound `COc1ccccc1N1CCN(CCn2c(=O)[nH]c3c(sc4ccc(NC(=O)CCCC(=O)NCc5ccccc5)cc43)c2=O)CC1`, the Activity in test [1] was determined as 100%. Also, the figures for the pKb in test [2] and in test [3] were 7.7 and 8.64, respectively. Also, in test [4], the inhibition constant (Ki) (commonly the dissociation constant of the complex between target and ligand, obtained from inhibition or displacement) was 0.324 nM.

As to `COc1ccccc1N1CCN(CCn2c(=O)[nH]c3c(sc4ccc(NC(=O)CCCC(=O)N(C)Cc5ccccc5)cc43)c2=O)CC1`, the Activity in test [1] came out at 100%. For the same compound, the pKb (in general, −log10 of the Kb, conventionally taken in molar units) is 7.82 in test [2] and 9.15 in test [3]. In test [4], this compound showed a Ki of 0.933 nM.
